Data reported in ChEMBL document CHEMBL1149910, “2-(6-aryl-3(Z)-hexen-1,5-diynyl)anilines as a new class of potent antitubulin agents” (J Med Chem, 2008).

How the values were obtained:
Type in all cases: functional
SNB-75 = assay: Cytotoxicity against human SNB75 cells; details: read-out: pGI50 (converted)
In short: (§1)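 Tested in the NCI in vitro antitumor screening protocol across a tumor cell line panel. GI₅₀ is the concentration producing a 50% reduction in cell growth.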

MDA-MB-231 [1] = assay: Cytotoxicity against human MDA-MB-231 cells; in short: as §1
K562 [2] = assay: Cell cycle arrest in human K562 cells assessed as accumulation at G0/G1 phase at 50 uM after 24 hrs by flow cytometry
In short: (§2)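 K-562 human leukemia cells were grown in RPMI 1640 with 10% fetal calf serum, glutamine and penicillin/streptomycin at 37 °C in 5% CO₂. Cells were exposed to compound at 50 µM for 24 h, then pelleted and PBS-washed. They were fixed in ice-cold ethanol for 30 min, treated with 1 mg/mL RNase A at 37 °C for 30 min, and stained with propidium iodide and Triton X-100 for 30 min at room temperature in the dark. Per-phase and sub-G1 percentages came from flow cytometry gating.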

K562 [3] = assay: Cell cycle arrest in human K562 cells assessed as accumulation at S phase at 50 uM after 24 hrs by flow cytometry; in short: as §2
UACC-62 = assay: Cytotoxicity against human UACC62 cells; details: read-out: pGI50 (converted)
In short: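 NCI in vitro antitumor screening protocol; GI50 taken as the concentration giving 50% reduction in cell growth.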

MDA-MB-435 = assay: Cytotoxicity against human MDA-MB-435 cells; in short: as §1
OVCAR-3 = assay: Cytotoxicity against human OVCAR-3 cells; in short: as §1
K562 [4] = assay: Cell cycle arrest in human K562 cells assessed as accumulation at sub-G1 phase at 50 uM after 24 hrs by flow cytometry; in short: as §2
HCT-15 = assay: Cytotoxicity against human HCT15 cells; in short: as §1
K562 [5] = assay: Cell cycle arrest in human K562 cells assessed as accumulation at G2/M phase at 50 uM after 24 hrs by flow cytometry; in short: as §2
K562 [6] = assay: Cytotoxicity against human K562 cells; in short: as §1
MDA-MB-231 [7] = assay: Cell cycle arrest in human MDA-MB-231 cells assessed as accumulation of >4N cells at 2 uM after 72 hrs by flow cytometry
MDA-MB-231 [8] = assay: Cell cycle arrest in human MDA-MB-231 cells assessed as accumulation of 2N cells at 2 uM after 24 hrs by flow cytometry
MDA-MB-231 [9] = assay: Cell cycle arrest in human MDA-MB-231 cells assessed as accumulation of 4N cells at 2 uM after 24 hrs by flow cytometry
MDA-MB-231 [10] = assay: Cell cycle arrest in human MDA-MB-231 cells assessed as accumulation of 2N cells at 2 uM after 72 hrs by flow cytometry
MDA-MB-231 [11] = assay: Cell cycle arrest in human MDA-MB-231 cells assessed as accumulation at sub-G1 phase at 2 uM after 24 hrs by flow cytometry
MDA-MB-231 [12] = assay: Cell cycle arrest in human MDA-MB-231 cells assessed as accumulation at sub-G1 phase at 2 uM after 72 hrs by flow cytometry
MDA-MB-231 [13] = assay: Cell cycle arrest in human MDA-MB-231 cells assessed as accumulation of 4N cells at 2 uM after 72 hrs by flow cytometry
MDA-MB-231 [14] = assay: Cell cycle arrest in human MDA-MB-231 cells assessed as accumulation of >4N cells at 2 uM after 24 hrs by flow cytometry

| SMILES | GI50 (SNB-75) [nM] | GI50 (MDA-MB-231 [1]) [nM] | Activity (K562 [2]) [%] | Activity (K562 [3]) [%] | GI50 (UACC-62) [nM] | GI50 (MDA-MB-435) [nM] | GI50 (OVCAR-3) [nM] | Activity (K562 [4]) [%] | GI50 (HCT-15) [nM] | Activity (K562 [5]) [%] | GI50 (K562 [6]) [nM] | Activity (MDA-MB-231 [7]) [%] | Activity (MDA-MB-231 [8]) [%] | Activity (MDA-MB-231 [9]) [%] | Activity (MDA-MB-231 [10]) [%] | Activity (MDA-MB-231 [11]) [%] | Activity (MDA-MB-231 [12]) [%] | Activity (MDA-MB-231 [13]) [%] | Activity (MDA-MB-231 [14]) [%] |
| --- | --- | --- | --- | --- | --- | --- | --- | --- | --- | --- | --- | --- | --- | --- | --- | --- | --- | --- | --- |
| Nc1ccccc1C#C/C=C\C#Cc1c(F)c(F)c(F)c(F)c1F | 39800 | 2510 | 43.6 | 38.5 | 12600 | 15800 | 15800 | 27.34 | 15800 | 17.9 | 15800 | – | – | – | – | – | – | – | – |
| Nc1ccccc1C#C/C=C\C#Cc1ccccc1OC(F)(F)F | 2510 | 5010 | 4.5 | 24.1 | 6310 | 1260 | 3980 | 30.55 | 3980 | 71.4 | 2510 | – | – | – | – | – | – | – | – |
| Nc1ccccc1C#C/C=C\C#CC#C/C=C\C#Cc1ccccc1N | 3160 | 1580 | 22.8 | 25 | 2000 | 3160 | 2510 | 9.19 | 3980 | 52.2 | 794 | – | – | – | – | – | – | – | – |
| Nc1ccccc1C#C/C=C\C#Cc1ccc([N+](=O)[O-])cc1 | – | – | 35 | 46.2 | – | – | – | 15.78 | – | 18.8 | – | – | – | – | – | – | – | – | – |
| Nc1ccccc1C#C/C=C\C#Cc1ccccc1[N+](=O)[O-] | 12600 | 398 | 42.7 | 41 | 2000 | 398 | 3980 | 11.13 | 794 | 16.3 | 501 | – | – | – | – | – | – | – | – |
| Nc1ccccc1C#C/C=C\C#Cc1ccc(F)cc1F | – | 15800 | 32.5 | 33.1 | 15800 | 2510 | 6310 | 10.04 | 12600 | 34.4 | 5010 | – | – | – | – | – | – | – | – |
| Nc1ccccc1C#C/C=C\C#Cc1ccccc1F | – | 10000 | 22.1 | 40.9 | 7940 | 2000 | 3160 | 11.5 | 5010 | 37 | 3160 | – | – | – | – | – | – | – | – |
| COc1cc2c(c(OC)c1OC)-c1ccc(OC)c(=O)cc1[C@@H](NC(C)=O)CC2 [COLCHICINE] | 25.1 | 316 | – | – | 25.1 | 10 | 15.8 | – | 126 | – | 12.6 | 11.5 | 10.2 | 55.2 | 6.9 | 23.3 | 60 | 21.6 | 11.3 |
| CCOC(=O)c1ccccc1C#C/C=C\C#Cc1ccccc1N | – | – | 5.9 | 12.7 | – | – | – | 28.68 | – | 81.4 | – | – | – | – | – | – | – | – | – |
| COc1ccc(/C=C\c2cc(OC)c(OC)c(OC)c2)cc1O [COMBRETASTATIN A4] | 794 | 10 | – | – | 10 | 31.6 | 39.8 | – | 31.6 | – | 31.6 | – | – | – | – | – | – | – | – |
